How the values were obtained:
[1] = Evaluated for its concentration at which 50% of maximal stimulation of phosphoinositide turnover was observed; type: functional, Mus musculus
Method in brief: (§1)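 Swiss 3T3 mouse fibroblasts with FP receptors, confluent, labelled 24-30 h at 37 °C with 1.0-1.5 μCi [3H]-myo-inositol in DMEM. Rinsed into DMEM/F-12 with 10 mM LiCl, then agonist or solvent for 60 min at 37 °C, triplicate. Stopped with ice-cold 0.1 M formic acid. Total [3H]IPs isolated on anion-exchange resin and counted.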

[2] = organism: Mus musculus; assay: Evaluated for percent maximum response relative to cloprostenol (n=2); type: functional; method in brief: as §1
[3] = organism: Mus musculus; assay: Evaluated for percent maximum response relative to cloprostenol (n = 105); type: functional; method in brief: as §1
[4] = organism: Mus musculus; assay: Evaluated for percent maximum response relative to cloprostenol (n=11); type: functional; method in brief: as §1

Row | EC50 [1] [nM] | Structure (SMILES) | Max response [2] [%] | Max response [3] [%] | Max response [4] [%]
1 | 319 | O=C(O)CCC/C=C\C[C@@H]1[C@@H](/C=C/[C@@H](O)COc2cccc(Cl)c2)[C@H](O)CC[C@@H]1O | 72 |  | 
2 | 2750 | O=C(O)CCC/C=C\C[C@@H]1[C@@H](/C=C/[C@H](O)COc2cccc(Cl)c2)[C@H](O)CC[C@@H]1O | 50 |  | 
3 | 1 | O=C(O)CCC/C=C\CC1C(O)CC(O)C1/C=C/C(O)COc1cccc(Cl)c1 (stereo not drawn) [CLOPROSTENOL] |  | 100 | 
4 | 23 | CCCCC[C@H](O)/C=C/[C@@H]1[C@@H](C/C=C\CCCC(=O)O)[C@@H](O)C[C@H]1O [DINOPROST] |  |  | 91

Source: ChEMBL document CHEMBL1133638, “Synthesis and biological activity of a novel 11a-homo (cyclohexyl) prostaglandin” (J Med Chem, 2000)
